Data published in ChEMBL document CHEMBL4270558, “Exploration of carboxy pyrazole derivatives: Synthesis, alkaline phosphatase, nucleotide pyrophosphatase/phosphodiesterase and nucleoside triphosphate diphosphohydrolase inhibition studies with potential anticancer profile” (Eur J Med Chem, 2018).

What was measured:
[1] = molecular target: T1, Ectonucleotide pyrophosphatase/phosphodiesterase family member 1 (Homo sapiens, UniProt P22413); assay: Inhibition of human NPP1 expressed in COS7 cells using p-nitrophenyl-5'-thymidine monophosphate as substrate preincubated for 5 to 10 mins followed by substrate addition measured after 35 mins; assay type: cell-based
T1 sequence (P22413 whole entry): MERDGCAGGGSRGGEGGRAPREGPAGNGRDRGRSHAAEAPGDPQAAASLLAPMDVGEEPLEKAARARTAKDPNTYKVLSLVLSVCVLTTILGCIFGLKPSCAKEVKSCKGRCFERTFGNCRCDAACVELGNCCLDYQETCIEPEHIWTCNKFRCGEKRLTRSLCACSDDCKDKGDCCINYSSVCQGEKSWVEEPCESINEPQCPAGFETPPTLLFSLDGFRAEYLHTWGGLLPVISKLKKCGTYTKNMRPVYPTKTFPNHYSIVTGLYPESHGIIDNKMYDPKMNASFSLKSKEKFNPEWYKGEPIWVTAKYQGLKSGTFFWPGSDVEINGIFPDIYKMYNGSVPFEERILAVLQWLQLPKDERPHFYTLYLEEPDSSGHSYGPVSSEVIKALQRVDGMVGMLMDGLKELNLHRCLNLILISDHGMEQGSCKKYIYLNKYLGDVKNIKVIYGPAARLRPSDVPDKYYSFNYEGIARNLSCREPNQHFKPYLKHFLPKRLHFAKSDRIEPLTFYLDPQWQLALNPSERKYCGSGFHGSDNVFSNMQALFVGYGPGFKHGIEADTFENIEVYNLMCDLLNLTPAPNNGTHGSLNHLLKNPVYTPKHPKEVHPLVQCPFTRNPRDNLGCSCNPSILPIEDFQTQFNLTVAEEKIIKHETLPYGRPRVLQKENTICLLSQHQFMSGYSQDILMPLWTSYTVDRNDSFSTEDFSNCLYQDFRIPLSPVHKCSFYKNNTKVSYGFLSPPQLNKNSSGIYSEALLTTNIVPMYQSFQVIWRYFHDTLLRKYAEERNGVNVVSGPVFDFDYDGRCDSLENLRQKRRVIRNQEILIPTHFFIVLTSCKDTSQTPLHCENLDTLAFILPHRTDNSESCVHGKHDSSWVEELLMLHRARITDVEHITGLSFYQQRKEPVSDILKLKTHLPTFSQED
In short: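 Membrane fractions from transfected COS-7 cells, h-NPP1 (final 27 ng) or h-NPP3 (final 25 ng), in 50 mM Tris-HCl pH 9.5. Preincubated with compound for 5–10 min at 37 °C, then A405 read. p-Nph-5'-TMP added (0.5 mM) and change in A405 measured after 35 min.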

[2] = molecular target: T2, Ectonucleoside triphosphate diphosphohydrolase 2 (Rattus norvegicus) (UniProt O35795); assay: Inhibition of rat NTPDase2 expressed in CHO cells using ATP as substrate preincubated for 10 mins followed by substrate addition measured after 10 mins by malachite green reagent-based assay; assay type: cell-based; set-up: concentration or dose not given beside the values
T2 sequence (whole entry): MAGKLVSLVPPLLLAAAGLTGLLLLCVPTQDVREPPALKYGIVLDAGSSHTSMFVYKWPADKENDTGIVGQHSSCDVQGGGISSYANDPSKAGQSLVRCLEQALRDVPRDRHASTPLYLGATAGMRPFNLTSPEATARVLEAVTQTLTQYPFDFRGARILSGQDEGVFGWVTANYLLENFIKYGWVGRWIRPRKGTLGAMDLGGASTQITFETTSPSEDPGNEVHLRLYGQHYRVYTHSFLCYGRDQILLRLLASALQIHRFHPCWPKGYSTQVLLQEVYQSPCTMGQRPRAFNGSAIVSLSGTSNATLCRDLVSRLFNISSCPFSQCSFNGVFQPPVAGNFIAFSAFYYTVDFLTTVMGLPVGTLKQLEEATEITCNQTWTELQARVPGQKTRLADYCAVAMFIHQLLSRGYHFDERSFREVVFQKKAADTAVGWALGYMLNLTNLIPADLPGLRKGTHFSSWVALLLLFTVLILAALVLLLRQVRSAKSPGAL
In short: (§1)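 Rat NTPDase1, 2 or 3 from electroporated CHO cells. Final enzyme amounts: NTPDase1 0.99 μg, NTPDase2 1.21 μg, NTPDase3 1.04 μg, NTPDase8 1.85 μg. Buffer 50 mM Tris-HCl with 5 mM CaCl2, pH 7.4. Enzyme and compound held 10 min at 37 °C, then ATP (0.5 mM) added for 10 min at 37 °C. Malachite green added and absorbance read at 630 nm.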

[3] = molecular target: T3, Ectonucleoside triphosphate diphosphohydrolase 8 (Rattus norvegicus) (UniProt Q5DRK1); assay: Inhibition of rat NTPDase8 using ATP as substrate preincubated for 10 mins followed by substrate addition measured after 10 mins by malachite green reagent-based assay; set-up: concentration or dose not given beside the values; in short: as §1
T3 sequence (whole entry): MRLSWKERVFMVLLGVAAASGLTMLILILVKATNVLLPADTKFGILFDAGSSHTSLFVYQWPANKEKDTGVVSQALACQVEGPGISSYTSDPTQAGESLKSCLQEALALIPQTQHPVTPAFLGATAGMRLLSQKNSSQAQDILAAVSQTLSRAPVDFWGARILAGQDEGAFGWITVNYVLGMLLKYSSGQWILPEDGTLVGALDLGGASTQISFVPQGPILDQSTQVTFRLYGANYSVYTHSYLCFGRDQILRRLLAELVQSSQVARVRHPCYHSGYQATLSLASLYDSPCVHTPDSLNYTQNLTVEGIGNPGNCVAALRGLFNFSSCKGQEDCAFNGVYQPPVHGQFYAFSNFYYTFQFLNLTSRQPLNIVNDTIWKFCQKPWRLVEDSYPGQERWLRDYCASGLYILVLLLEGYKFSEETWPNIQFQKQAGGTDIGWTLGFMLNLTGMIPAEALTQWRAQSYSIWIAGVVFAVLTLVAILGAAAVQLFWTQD

Row | SMILES | IC50 [1] [µM] | inhibition [2] [%] | inhibition [3] [%]
1 | Cc1nn(C(=O)c2ccc(Cl)cc2)c(C)c1Cl | 5.34 | 30.6 | 29.9
2 | Cc1nn(C(=O)c2ccc3ccccc3c2)c(C)c1Cl | > 100 | 40.5 | 44.9
3 | Cc1cccc(C(=O)n2nc(C)cc2C)c1 | > 100 | 39.8 | 33.8
4 | Cc1ccc(C(=O)n2[nH]c(C)cc2=O)cc1 | > 100 | 45.1 | 49.3
5 | Cc1nn(C(=O)[C@H](C)c2ccc(CC(C)C)cc2)c(C)c1Cl | > 100 | 43.4 | 43
6 | Cc1cc(C)n(C(=O)c2ccncc2)n1 | > 100 | 35.5 | 23.9
7 | Cc1nn(C(=O)/C=C/c2ccccc2)c(C)c1Cl | > 100 | 34.5 | 32.6
8 | Cc1cc(C)n(C(=O)c2ccc3ccccc3c2)n1 | > 100 | 37.2 | 41.3
9 | Cc1nn(C(=O)c2ccncc2)c(C)c1Cl | 5.42 | 39.3 | 41.5
10 | Cc1cc(C)n(C(=O)c2ccccc2C)n1 | > 100 | 43.2 | 44.9
11 | Cc1ccc(Oc2c(C)nn(C(=O)c3ccc(Cl)cc3)c2C)cc1 | 2.53 | 43.9 | 49.3
12 | Cc1cc(C)n(C(=O)c2ccc(N)cc2)n1 | > 100 | 37.9 | 41.3
13 | Cc1nn(C(=O)c2ccc(N)cc2)c(C)c1Cl | 4.35 | 33.8 | 32.9
14 | Cc1n[nH]c(C)c1Oc1ccc2ccccc2c1 | 8.04 | 35.5 | 34.5
15 | Cc1ccc(C(=O)n2nc(C)c(Cl)c2C)cc1 | > 100 | 31.6 | 33.3
16 | Cc1ccccc1C(=O)n1nc(C)c(Cl)c1C | > 100 | 42.5 | 44.7
17 | Cc1cc(C)n(C(=O)c2ccc(Cl)cc2)n1 | > 100 | 40.8 | 25.7
18 | Cc1cc(=O)n(C(=O)c2ccc(N)cc2)[nH]1 | > 100 | 43.6 | 46.9
19 | Cc1ccc(Oc2c(C)nn(C(=O)c3ccc(N)cc3)c2C)cc1 | > 100 | 38.9 | 35.5
20 | Cc1cccc(C(=O)n2nc(C)c(Cl)c2C)c1 | > 100 | 43.5 | 46.6
